Rows were chosen to be rich in hits. Some 5.6% of all compounds tested hit in one or more screens of this group.
MPTP block: permeability transition pore inhibition. isolated mouse mitochondria, Ca2+ swelling absorbance, 30 min. AID 602449. actives 1.4% (n = 360,000). inhibition, % at 10 µM;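 active = inhibition of 50% or more, scaled per plate between neutral and stimulator controls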;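 note: 0% = DMSO wells given calcium and 100% = 1 mM EGTA wells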
UPR XBP1 act: activators of adaptive arm of unfolded protein response (XBP1); CHO-XBP1 luciferase reporter, IRE1-XBP1 UPR activation, luminescence; percent of tunicamycin response, DMSO as zero; activation, % at 20 µM; actives 0.33% (n = 330,000);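 active = versus positive control, 20 µM dose yields 30% or more activation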;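 note: 100% = tunicamycin at 10 µg/mL and 0% = DMSO only wells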
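incubation = overnight seeding at 37 °C, 6 h compound treatment at 37 °C | assay system = CHO-XBP1 cells stably carrying IRE1-XBP1-driven luciferase reporter | input = 1000 cells per well | detection = luciferase luminescence | dosing = single point, 20 µM final compound, 1% DMSO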
NR3A LBD binder: modulators (binders) of human NR3A ligand-binding domain; NR3A LBD differential scanning fluorimetry, Tm shift; 0% = protein alone, 100% = glycine-bound protein; Tm shift relative to glycine control, % at 25 µM; actives 2.5% (n = 340,000); AID 1259313;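 active = melting temperature shift of at least 10% of the positive control shift, at one fixed dose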
UPR CHOP act: activators of apoptotic arm of unfolded protein response (CHOP); CHO-CHOP luciferase reporter, UPR activation, luminescence; percent of tunicamycin response over DMSO baseline; activation, % at 10 µM; actives 0.34% (n = 330,000); AID 449763;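 active = at 10 µM dose, activation of 40% or more, normalized to positive control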;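 note: 100% = tunicamycin at 10 µg/mL and 0% = DMSO alone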
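Dosing – one dose, 10 µM in 0.5% DMSO · System – CHO-CHOP cells, stable luciferase reporter of PERK-eIF2a-CHOP signalling · Input – 500 cells/well · Control set – tunicamycin 10 µg/mL final as positive, DMSO-only wells as negative · Timing – 6 h compound treatment, 37 °C · Measure – % activation vs tunicamycin · Technique – luminescence read with Steady-Glo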
aDG glyco act: alpha-DG glycosylation activation; activation, % at 10 µM; actives 0.22% (n = 360,000); Pro5-aDG cells, alpha-DG glycosylation AlphaScreen (IIH6); 0% Pro5, 100% B10-LARGE cell signal;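 active = activation of at least 8% versus controls, or a plate z-score of at least 8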;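 note: Pro5 are CHO cells carrying HIG-tagged alpha-DG that lacks glycosylation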
CHOP inh: blocks CHOP induction under ER stress | CHO-K1 CHOP-promoter luciferase, tunicamycin-induced, 15-18 h | actives 3.8% (n = 220,000) | inhibition, % at 10 µM;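 active = compounds that reduced the stress-induced luciferase reporter signal by more than about 70% of percent inhibition, limit read from the data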;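 note: 0% = tunicamycin plus vehicle and 100% = wells without tunicamycin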
MPTP counter: Rhodamine 123 counter-screen of mitochondrial pore hits | shares compounds with MPTP block | isolated mitochondria, membrane potential, Rhodamine 123 fluorescence | actives 78% (n = 5,000) | inhibition, % at 10 µM; in the data active = inhibition above about 22%;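 note: 0% = DMSO vehicle and 100% = positive control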
MPTP abs DR: dose response confirmation of mitochondrial permeability transition pore inhibitors; shares compounds with MPTP block; isolated mitochondria swelling, absorbance; IC50, µM; actives 58% (n = 780); in the data active = IC50 below about 20 µM
MPTP counter DR: MPTP inhibitor counter-screen activity, dose response | shares compounds with MPTP block | isolated mitochondria counterscreen, fluorescence read-out | IC50, µM | actives 49% (n = 780); in the data active = IC50 below about 80 µM
The depositor's hits bear a star; i = inactive; . = no result given.

SMILES	MPTP block	UPR XBP1 act	NR3A LBD binder	UPR CHOP act	aDG glyco act	CHOP inh	MPTP counter	others
O=C(CSc1ccc(Cl)cc1)Nc1cccc(-c2nnc(-c3ccco3)o2)c1	70*	-2	11*	1	0	42	59*
O=C1NC[C@H](Cc2ccccc2)N(CCc2cc(C(F)(F)F)cc(C(F)(F)F)c2)C1=O	0	.	.	.	0	.	.
CC(C)(C)NC(=O)C(c1ccco1)N(C(=O)Cn1nnc(-c2ccc(F)cc2)n1)c1ccccc1 (stereo unspecified)	.	3	1	0	.	.	.
COc1cc(C=C2C(=O)c3ccccc3C2=O)cc(OC)c1	2	-5	4	-2	2	6	.
CC(C)(C)c1cnnn1-c1ccc(/C=N/Nc2ccc([N+](=O)[O-])cc2)cc1	74*	9	0	4	3	35	68*
Cc1cc(C)cc(NC(=S)Nc2ccc(Cl)c(Cl)c2)c1	103*	-2	22*	-1	0	17	89*
Cc1cc(NC(=O)CSc2nc3c(sc4ccccc43)c(=O)n2CCCN2CCOCC2)n[nH]1	-1	0	1	-3	0	12	.
Cc1[nH]nc2c1C(CC(C)C)C(C#N)=C(N)O2 (stereo unspecified)	1	1	1	-2	0	4	.
CC(NC(=O)Nc1ccc(Cl)c(Cl)c1)C(c1ccccc1)N1CCOCC1 (stereo unspecified)	89*	0	1	0	0	17	95*
COc1ccc(C2C(=O)c3ccccc3C2=Nc2ccc(Br)cc2)cc1 (stereo unspecified)	90*	10	-5	0	0	.	50*
Cc1oc2cc3oc(=O)cc(C)c3cc2c1C	0	1	3	1	0	.	.
O=C(/C=C/c1ccncc1)c1ccc2c(c1)OCCO2	-2	-3	1	5	0	-105	.
Oc1c(N=Nc2nn[nH]n2)ccc2ccccc12	5	.	.	.	1	.	.
Cc1ccccc1NC(=O)c1ccc(S(=O)(=O)N2CCCC2)cc1	-1	-2	1	1	0	.	.
Cc1nc2ccc(S(=O)(=O)NCC(=O)Nc3cccc(F)c3)cc2s1	0	-5	1	-2	0	16	.
Cc1ccc(NC(=O)CSc2nn(-c3ccc(Cl)cc3)c(=S)s2)cc1S(=O)(=O)N(C)C	86*	-3	4	-3	0	46	81*
COc1ccccc1CNC(=O)CN1C(=O)NC(c2ccccc2)(c2ccccc2)C1=O	-2	-3	5	1	0	.	.
Cc1c(NC(=O)Nc2ccccc2)c(=O)n(-c2ccccc2)n1C	1	.	0	.	0	.	.
CCCCN(C=O)c1c(CC)nc2ccc(C(=O)NCc3ccc4c(c3)OCO4)cn12	1	.	.	.	0	.	.
Cc1nn(-c2ccc(F)cc2)c(Cl)c1/C=N/NC(=O)c1ccc(O)cc1	-2	6	-12	0	0	3	.
Cc1ccc(C(=O)NCCSCc2ccc(Cl)cc2Cl)cc1[N+](=O)[O-]	68*	-2	-23	0	0	21	78*
CC(=O)c1cccc(NC(=O)Nc2ccc3c(c2)N(C)C(=O)CS3)c1	90*	-3	-11	2	0	32	76*
COc1ccc(C(=O)Oc2ccc(N(C)S(=O)(=O)c3ccccc3)cc2)cc1[N+](=O)[O-]	0	-5	0	0	0	.	.
O=C(OCc1ccccc1)N(CCCCN(CCCNCc1ccccc1)C(=O)OCc1ccccc1)CCCNCc1ccccc1	64*	.	0	.	-1	.	-6
Oc1ccccc1C1CC(c2cccs2)=NC(c2cccc(Br)c2)N1 (stereo unspecified)	84*	-2	2	1	0	17	97*
SMILES	MPTP block	UPR XBP1 act	NR3A LBD binder	UPR CHOP act	aDG glyco act	CHOP inh	MPTP counter	others
O=C(NCc1ccco1)c1ccccc1NS(=O)(=O)c1ccc(Br)s1	71*	1	-4	-1	0	19	81*
CC(C)(C)N1C(=O)c2ccccc2NC(=O)N1Cc1ccccc1	-1	0	3	0	0	-10	.
FC(F)(F)c1ccc(NC(=S)NCc2ccccc2)cc1	97*	1	2	1	0	64	95*
CC(C)(C)CC(C)(C)NC(=O)Nc1cccc([N+](=O)[O-])c1	90*	2	-2	-2	0	80*	84*
Cc1ccc(C)c(NC(=O)c2cc(-c3ccccc3O)n[nH]2)c1	0	0	5	4	0	.	.
CCOC(=O)c1nnn(-c2nonc2N)c1C	0	-3	0	-1	0	17	.
Cc1ccc(NC(=O)c2ccc(S(=O)(=O)NCc3cccnc3)cc2)cc1C	-2	0	-1	1	0	.	.
COc1cc(C)c(NC(=O)COc2ccc3c(c2)CCC3)cc1OC	6	-4	-1	0	0	.	.
O=C(Nc1ccccc1)Nc1nnc(Cc2ccc(F)cc2)s1	7	-2	-4	1	0	.	.
Cc1ccc(C)c(NC(=O)C2C(c3ccccc3)C2(Cl)Cl)c1 (stereo unspecified)	76*	-1	-3	-2	0	7	89*
COC(=O)c1c(C)[nH]c(C(=O)OCC(=O)c2c(N)n(CC(C)C)c(=O)n(C)c2=O)c1C	0	0	-3	1	0	.	.
COc1cc(OC)c(NC(=O)/C=C/C(=O)O)cc1Cl	0	-1	1	1	0	2	.
COCCNc1nc(Oc2ccc(CC(=O)OC)cc2)c2sc(-c3ccccc3)cc2n1	1	.	.	.	0	.	.
CCCCCCc1cc2cc(C(=O)Nc3ccccc3)c(=O)oc2cc1O	73*	7	17*	14	0	71*	13
Nc1nc2cc3c(cc2cc1C(=O)NCc1ccc(F)cc1)OCO3	86*	.	.	.	2	.	95*
O=C(CCN1C(=O)/C(=C/c2cccc(Br)c2)SC1=S)Nc1cccnc1	52*	7	0	-1	0	87*	9	MPTP abs DR=>100;MPTP counter DR=20*

Screening data as filed in PubChem BioAssay.
